Experiments:
Hamster [1] = test: concentration in plasma after dosing; settings: dosed: 2,4-Dichlorophenoxyacetic acid, 8.0 mg/kg, iv, Male, Syrian Golden
Method in brief: (§1)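 Data points giving concentration or amount against time came from published in vivo toxicokinetic studies and from two structured collections. PubMed searching, classifier screening and manual review located the studies. Most points were digitised from plot screenshots using WebPlotDigitizer, the rest were copied from tables, and all keep their reported units.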

Hamster [2] = test: concentration in plasma after dosing; settings: dosed: 2,4-Dichlorophenoxyacetic acid, 8.0 mg/kg, iv, Male, Syrian Golden; remark: listed apart in the source
Method in brief: as §1

Mouse [3] = test: concentration in plasma after dosing; settings: 0.25 h; dosed: 2-Hydroxy-4-methoxybenzophenone; 250 mg/kg; oral; Female; B6C3F1
Mouse [4] = test: concentration in plasma after dosing; settings: 2 h; dosed: 2-Hydroxy-4-methoxybenzophenone; 500 mg/kg; oral; Female; B6C3F1
Rat [5] = test: concentration in plasma after dosing; settings: dosed: 2-Hydroxy-4-methoxybenzophenone, 500 mg/kg, oral, Male, F344
Mouse [6] = test: concentration in plasma after dosing; settings: 10 min; dosed: 2-Hydroxy-4-methoxybenzophenone; 50 mg/kg; iv; Male; B6C3F1
Rat [7] = test: concentration in plasma after dosing; settings: dosed: 2-Hydroxy-4-methoxybenzophenone, 500 mg/kg, oral, Female, F344
rat [8] = test: amount in urine after dosing (umol); settings: inhalation, duration: 4 hr, F344 (Harlan Winkelmann)
Rat [9] = test: concentration in liver after dosing; settings: 192 h; dosed: Perfluorohexane-1-sulphonic acid – potassium salt; 16 mg/kg; oral; Female; F344
Rat [10] = test: concentration in kidney after dosing; settings: 96 h; dosed: Perfluorohexane-1-sulphonic acid – potassium salt; 16 mg/kg; oral; Female; Harlan Sprague Dawley
Rat [11] = test: concentration in liver after dosing; settings: 24 h; dosed: Perfluorohexane-1-sulphonic acid – potassium salt; 16 mg/kg; oral; Female; Harlan Sprague Dawley
Rat [12] = test: concentration in kidney after dosing; settings: 3 h; dosed: Perfluorohexane-1-sulphonic acid – potassium salt; 16 mg/kg; oral; Female; Harlan Sprague Dawley
Rat [13] = test: concentration in kidney after dosing; settings: 24 h; dosed: Perfluorohexane-1-sulphonic acid – potassium salt; 16 mg/kg; oral; Female; Harlan Sprague Dawley
Rat [14] = test: concentration in kidney after dosing; settings: 12 h; dosed: Perfluorohexane-1-sulphonic acid – potassium salt; 16 mg/kg; oral; Female; Harlan Sprague Dawley
Rat [15] = test: concentration in liver after dosing; settings: 6 h; dosed: Perfluorohexane-1-sulphonic acid – potassium salt; 16 mg/kg; oral; Female; Harlan Sprague Dawley
Rat [16] = test: concentration in plasma after dosing; settings: 2 h; dosed: Pyridine; 5 mg/kg; iv; Male; F344
Rat [17] = test: concentration in plasma after dosing; settings: 1.5 h; dosed: alpha-Thujone; 25 mg/kg; oral; Male; Harlan Sprague Dawley
Rat [18] = test: concentration in plasma after dosing; settings: 3 h; dosed: alpha-Thujone; 25 mg/kg; oral; Male; Harlan Sprague Dawley
Rat [19] = test: concentration in plasma after dosing; settings: 0.5 h; dosed: alpha-Thujone; 25 mg/kg; oral; Male; Harlan Sprague Dawley
Rat [20] = test: concentration in brain after dosing; settings: 5 min; dosed: alpha-Thujone; 25 mg/kg; oral; Male; Harlan Sprague Dawley
Rat [21] = test: concentration in plasma after dosing; settings: 1.5 h; dosed: alpha-Thujone; 25 mg/kg; oral; Male; Harlan Sprague Dawley; remark: listed apart in the source
Rat [22] = test: concentration in brain after dosing; settings: 10 min; dosed: alpha-Thujone; 25 mg/kg; oral; Male; Harlan Sprague Dawley
Rat [23] = test: concentration in plasma after dosing; settings: 12 h; dosed: alpha-Thujone; 50 mg/kg; oral; Male; Harlan Sprague Dawley
Rat [24] = test: concentration in brain after dosing; settings: 1.5 h; dosed: alpha-Thujone; 50 mg/kg; oral; Female; Harlan Sprague Dawley
Rat [25] = test: concentration in plasma after dosing; settings: 1.5 h; dosed: alpha-Thujone; 25 mg/kg; oral; Male; Harlan Sprague Dawley; remark: listed apart in the source
Rat [26] = test: concentration in brain after dosing; settings: 2.5 h; dosed: 76231-76-0; 3.0 mg/kg; iv; Female; F344
rat [27] = test: concentration in blood after dosing; negative times count back from the end of exposure; settings: dosed: trichloroethylene, 50 ppm, inhalation, duration: 4 hr, male, Sprague Dawley
human = test: concentration in blood after dosing; settings: dosed: trichloroethylene, 100 ppm, inhalation, duration: 6 hr, male
Method in brief: as §1

O=C(O)COc1ccc(Cl)cc1Cl [2,4-Dichlorophenoxyacetic acid]
concentration in plasma [ng/mL]
Settings	0.5 h	1 h	5 min	10 min	40 min
Hamster [1]	–	–	55300	–	3090
Hamster [2]	10700	1700	–	30200	–

O=C(c1ccccc1)c1ccc(O)cc1O [2,4-Dihydroxybenzophenone]
Settings	concentration in plasma [ng/mL]
Mouse [3]	437
Mouse [4]	135
Mouse [6]	3210

concentration in plasma [ng/mL]
Settings	0.5 h	10 h	10 min	12 h
Rat [5]	–	203	55.1	–
Rat [7]	669	–	–	198

CC(C)(O)CO [2-methyl-1,2-propanediol]
rat [8]
Settings	amount in urine
5.902 h, dosed: ethyl tert-butyl ether, 4.5 ppm	0.0942
5.941 h, dosed: methyl tert-butyl ether, 38.7 ppm	1.91
5.99 h, dosed: ethyl tert-butyl ether, 40.6 ppm	0.962
11.87 h, dosed: ethyl tert-butyl ether, 4.5 ppm	0.122
11.94 h, dosed: methyl tert-butyl ether, 38.7 ppm	1.17
11.96 h, dosed: ethyl tert-butyl ether, 40.6 ppm	0.855
11.97 h, dosed: methyl tert-butyl ether, 4.5 ppm	0.56
17.81 h, dosed: ethyl tert-butyl ether, 4.5 ppm	0.0535
17.95 h, dosed: methyl tert-butyl ether, 38.7 ppm	0.268
18.01 h, dosed: ethyl tert-butyl ether, 40.6 ppm	0.254
18.01 h, dosed: methyl tert-butyl ether, 4.5 ppm	0.155
23.76 h, dosed: ethyl tert-butyl ether, 4.5 ppm	0.0171
23.93 h, dosed: methyl tert-butyl ether, 38.7 ppm	0.126
23.95 h, dosed: methyl tert-butyl ether, 4.5 ppm	0.0371
23.96 h, dosed: ethyl tert-butyl ether, 40.6 ppm	0.0668
29.72 h, dosed: ethyl tert-butyl ether, 4.5 ppm	0.015
29.91 h, dosed: methyl tert-butyl ether, 38.7 ppm	0.0631
29.93 h, dosed: ethyl tert-butyl ether, 40.6 ppm	0.0668
29.96 h, dosed: methyl tert-butyl ether, 4.5 ppm	0.023

O=S(=O)([O-])C(F)(F)C(F)(F)C(F)(F)C(F)(F)C(F)(F)C(F)(F)F.[K+] [Perfluorohexane-1-sulphonic acid – potassium salt]
Settings	concentration in kidney [ng/g]	concentration in liver [ng/g]
Rat [9]	–	40300
Rat [10]	6720	–
Rat [11]	–	29500
Rat [12]	42800	–
Rat [13]	24300	–
Rat [14]	25000	–
Rat [15]	–	33000

c1ccncc1 [Pyridine]
Settings	concentration in plasma [ng/mL]
Rat [16]	2920

CC(C)[C@]12CC(=O)[C@H](C)[C@H]1C2 [alpha-Thujone]
Settings	concentration in brain [ng/g]	concentration in plasma [ng/mL]
Rat [17]	–	233
Rat [18]	–	131
Rat [19]	–	337
Rat [20]	360	–
Rat [21]	–	130
Rat [22]	765	–
Rat [23]	–	20
Rat [24]	1360	–
Rat [25]	–	240
Rat [26]	19.8	–

OCC(Cl)(Cl)Cl [trichloroethanol (free)]
rat [27]
Settings	concentration in blood [ng/mL]
0.1894 h	1660
0.429 h	1600
0.9471 h	1580
1.964 h	1500
3.996 h	1440
5.928 h	1510
7.943 h	1140
9.955 h	1050
11.95 h	1030
13.94 h	1040
15.88 h	449
17.91 h	747

rat [27], during exposure
Settings	concentration in blood [ng/mL]
-180 s	1690
-2.968 h	427
-1.958 h	1200
-1.022 h	1260

OCC(Cl)(Cl)Cl [trichloroethanol]
human
Settings	concentration in blood [ng/mL]
0 h	4780
18 h	1170
24 h	3430
42 h	2780
48 h	6470
66 h	5220
72 h	10800
90 h	7860
